According to ChEMBL document CHEMBL1250451, “Mechanistic insights into a Ca2+-dependent family of alpha-mannosidases in a human gut symbiont” (Nat Chem Biol, 2010):

Experiments:
Assay type in all cases: protein assay
[1] = substrate: O=[N+]([O-])c1ccc(O[C@H]2O[C@H](CO)[C@@H](O)[C@H](O)[C@@H]2O)cc1; assay: (§1) Ratio of Kcat to Km for Bacteroides thetaiotaomicron GH92 alpha-mannosidase GH92 alpha-mannosidase 4093 assessed as mannose release after 16 hrs by HPLC
[2] = substrate: OC[C@H]1O[C@H](O[C@H]2[C@H](O)[C@H](O)[C@@H](O)O[C@@H]2CO)[C@@H](O)[C@@H](O)[C@@H]1O; assay: as §1
[3] = substrate: O=[N+]([O-])c1ccc(O[C@H]2O[C@H](CO)[C@@H](O)[C@H](O)[C@@H]2O)cc1; assay: (§2) Activity of Bacteroides thetaiotaomicron GH92 alpha-mannosidase GH92 alpha-mannosidase 4093 assessed as mannose release after 16 hrs by HPLC
Outline: (§3)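 Yeast mannan or ovalbumin (mostly high-mannose N-glycans) at 1 mg ml−1 was incubated with recombinant IMAC-purified enzyme from E. coli. The methods give enzyme at 2 μM and the table footnote gives 1 μM. Buffer was 100 mM sodium HEPES pH 7.0 with 1 mg ml−1 BSA and 2 mM CaCl2. Aliquots were taken at 1 and 16 h and boiled 10 min. Mannose was measured by HPLC and scored by signal: >500 nC +++, 200–500 ++, <200 +.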

[4] = substrate: OC[C@H]1O[C@H](O[C@H]2[C@H](O)[C@H](O)[C@@H](O)O[C@@H]2CO)[C@@H](O)[C@@H](O)[C@@H]1O; assay: as §2; outline: as §3
[5] = substrate: O=[N+]([O-])c1ccc(O[C@H]2O[C@H](CO)[C@@H](O)[C@H](O)[C@@H]2O)cc1; assay: (§4) Ratio of Kcat to Km for Bacteroides thetaiotaomicron GH92 alpha-mannosidase GH92 alpha-mannosidase 2199 assessed as mannose release after 16 hrs by HPLC
[6] = substrate: OC[C@H]1O[C@H](O[C@H]2[C@@H](O)[C@H](O)[C@@H](CO)O[C@@H]2O)[C@@H](O)[C@@H](O)[C@@H]1O; assay: as §4
[7] = substrate: O=[N+]([O-])c1ccc(O[C@H]2O[C@H](CO)[C@@H](O)[C@H](O)[C@@H]2O)cc1; assay: (§5) Activity of Bacteroides thetaiotaomicron GH92 alpha-mannosidase GH92 alpha-mannosidase 2199 assessed as mannose release after 16 hrs by HPLC
[8] = substrate: OC[C@H]1O[C@H](O[C@H]2[C@@H](O)[C@H](O)[C@@H](CO)O[C@@H]2O)[C@@H](O)[C@@H](O)[C@@H]1O; assay: as §5
[9] = substrate: O=[N+]([O-])c1ccc(O[C@H]2O[C@H](CO)[C@@H](O)[C@H](O)[C@@H]2O)cc1; assay: Activity of Bacteroides thetaiotaomicron GH92 alpha-mannosidase GH92 alpha-mannosidase 3994 assessed as mannose release after 16 hrs by HPLC
[10] = substrate: O=[N+]([O-])c1ccc(O[C@H]2O[C@H](CO)[C@@H](O)[C@H](O)[C@@H]2O)cc1; assay: (§6) Ratio of Kcat to Km for Bacteroides thetaiotaomicron GH92 alpha-mannosidase GH92 alpha-mannosidase 3994 assessed as mannose release after 16 hrs by HPLC
[11] = substrate: OC[C@H]1O[C@H](O[C@H]2[C@H](O)[C@H](O)[C@@H](O)O[C@@H]2CO)[C@@H](O)[C@@H](O)[C@@H]1O; assay: as §6

B1: Alpha-1,2-mannosidase family protein (BT_4093) (Bacteroides thetaiotaomicron), Q8A0C8 (protein)
chain: MKHKFLFILLFSLVLEGMVTTQAVAGDYVHQVNTLIGTKGTGLTSGYLYPGATYPYGMVQFTPSYFSKRSGFVINQLSGGGCEHMGNFPTFPVKGKLKMSPDNILNYRINVSEEKGHAGYYEAMVQEDIKAKLTVTERTGMASYEYPADQQYGTIIIGGGISATPIEQAAIVITAPNKCEGYAEGGNFCGLRTPYKVYFVAEFDTDAFETGTWKREELMPNTTFAEGEYSGVYFTFDVNKKKNIQYKIGVSYVSVENARENLKAENAEWDFQKIQNQAEAKWNHYLGMIEVEGTNPDRTTQFYTHLYRSFIHPNVCSDVNGEYMGADFRVHKSRSKHYTSFSNWDTYRTQIQLLSMLDPEVASDIVISHQLFAEQSGGSFPRWVMANIETGVMQGDPTPILIANAYAFGARNYDPKPIFKIMRKGAEEPGSKSQDVETRPGLKQYLDKGYYNASIQLEYTSADFAIGQFALHAVGDEFASWRYFHFARSWKNLYNSDTGWLQSRNPDGSWKSLGEDFRESTYKNYFWMVPYDIAGLVEIIGGKEKAEKRLDEFFTRLDAGYNDAWFASGNEPSFHIPWIYNWIGRPYKTQEIINRVLNEQYSSKIDGLPGNDDLGTMGAWYVFACIGLYPEIPGVGGFTVNTPIFSSVKVHLKKGDIVIKGGSEKDIYIKSMKLNGKSYESTWIDWDQLNSGATIEYRTSGKPDMKWGAKVVPPSFP
- kcat/Km [1]: 9.08 M⁻¹ s⁻¹
- kcat/Km [2]: 38.3 M⁻¹ s⁻¹
- Km [3]: 1.3 mM
- kcat [3]: 0.0112 s⁻¹
- Km [4]: 35 mM
- kcat [4]: 1.33 s⁻¹

B2: Alpha-1,2-mannosidase (BT_2199) (Bacteroides thetaiotaomicron), Q8A5N9 (protein)
chain: MVTRLFFLSICFPFLLTSCQQSKKTVEFVDYVNPLMGTESTFAFSHGNTYPAVAVPWGMNFWSPQTGENGSGWMYTYTDSLMRGFRQTHQPSPWINDYGTFSIMPLAGELKMSHKERLVPFSHQQEKATPYNYSVTFNNGLQTSLSATSRGAVFEVSFPEKEDQYVVVDAYNGGSSITIEPEKRLVKGATRYNNGGVPDNFANYFMMEFSHPVIEYGTYNGDTLLHHQTDVAADYTCAYLKFDVPAGEKLTIRTASSFISPEQAAINFNREVADADVQLISGKAREQWNNYLGRVEAEGGTDEQLRTFYSCLYRTLLFPREFYEFDSQGNPVYYSPYDGNVHDGYMYTDNGFWDTFRAVHPLFTLLYPEVSERVTQSIINAYNESGFMPEWASPGHRGCMIGNNSVSLLVDAWMKGIQTVDAEKALEAMIHQTQARHAEIASVGRDGFEYYDKLGYVPYPEVPEATAKTLEYAYADWCIARFAESLGKQDIADQYYQKAPNYRNLYYPEHGFMWTKDAKGNWRDRFDATEWGGPFTEGSSWHWTWSVFHDPEGLSELMGGHEPMIARLDSMFVAPNTYNYGTYGFVIHEIAEMVALNMGQYAHGNQPVQHAIYLYDYIGQPWKTQYHLRNVMDKLYNSGSKGYCGDEDNGQTSAWYVFSAMGFYPVCPGMPEYAIGSPLFKKVTLHLPEGKNFVVSAADNAADRPYIRKALLNGQEFTRNYLTHDELKQGGELNLSMDSVPNQQRGTQPADFPYSYSK
- kcat/Km [5]: 14 M⁻¹ s⁻¹
- kcat/Km [6]: 60000 M⁻¹ s⁻¹
- Km [7]: 7.5 mM
- kcat [7]: 0.105 s⁻¹
- kcat [8]: 40 s⁻¹

B3: Alpha-1,2-mannosidase (BT_3994) (Bacteroides thetaiotaomicron), Q8A0M7 (protein)
chain: MKTPIYLLLIVCIFASCNTKQTQAEIDYTSYVNPFIGTDFTGNTYPGAQAPFGMVQLSPDNGLPGWDRISGYFYPDSTIAGFSHTHLSGTGAGDLYDISFMPVTLPYKEAEAPLGIYSKFSHDEESAYAGYYQVRLKDYHINVELTATERCGIQRYTFPKAEAAIFLNLKKAMNWDFTNDSHIEVVDSVTIQGYRYSDGWARDQRIYFRTRFSKPFDKVELDTTAIIKDKQHIGTAVIARFDFHTEEGEQILVNTAISGVSMEGAAKNLQAEVPENDFDKYLAETKANWNRQLGKIEVEGDNQDDKVNFYTALYHSMIAPTIYSDVDGAYYGPDKKVHQSDGWVNYSTFSLWDTYRAAHPLFTYTEPERVNDMVKSFIAFFEQNGRLPVWNFYGSETDMMIGYHAVPVIVDAYLKGIGNFDAEKALAACVATANLDNYRGIGLYKQLGYIPYNVTDHYNAENWSLSKTLEYAFDDYCIAEMANKMGKKEIADEFYKRSQNYKNVYNPATSFMQPRDDKGNFIKDFKADEYTPHICESNGWQYFWSVQHDIDGLIDLTGGKNRFAEKLDSMFTYHPAADEELPIFSTGMIGQYAHGNEPSHHVIYLFNAVGQQNLTQKYVAKVMNELYKNEPAGLCGNEDCGQMSAWYVFSAMGFYPVNPVSGKYEIGTPLFPEMKLHLANGKTFTVLAPKVSKENIYIQSIKVDGQPYNKTYLTHEQIMSGTTVEFEMGNTPLVEVEFEEQTQ
- Km [9]: 3.7 mM
- kcat [9]: 1.57 s⁻¹
- kcat/Km [10]: 433 M⁻¹ s⁻¹
- kcat/Km [11]: 0.0833 M⁻¹ s⁻¹
